Active and inactive are the calls of the source.
Experiments:
Streptococcus pyogenes = test: Antibacterial activity against Streptococcus pyogenes MGAS 1882 assessed as inhibition of bacterial growth incubated for 18 to 20 hrs by broth microdilution method; type: functional; conditions: time 18-20 hrs
Method in brief: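 Broth microdilution with a 0.5 McFarland inoculum diluted in tryptic soy broth to about 5 × 10^5 CFU/mL. Serial compound dilutions incubated aerobically at 37° C for 18–20 hours. MIC read visually as the lowest concentration with no growth.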

Staphylococcus aureus [1] = test: Downregulation of multifunctional 2,3-cyclic-nucleotide 2-phosphodiesterase/5-nucleotidase/3-nucleotidase protein expression in Staphylococcus aureus measured after 2 hrs by LC-MS/MS analysis; type: functional
Method in brief: (§1)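 S. aureus ATCC 25923 at OD600 0.6 exposed to compound or DMSO control for 2 h at 37°C, normalized to OD600 1.1 and PBS-washed. Cells were pressure-cycling lysed in 100 mM ammonium bicarbonate, and 50 μg protein was acetone-precipitated, reduced and alkylated, then Trypsin/Lys-C digested and C18-desalted. About 1 μg peptides went to LC-MS/MS. Label-free quantitation kept proteins present in all 3 samples, filtered at p <0.05.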

Staphylococcus aureus [2] = test: Antibacterial activity against methicillin-resistant Staphylococcus aureus NRS 386 assessed as inhibition of bacterial growth incubated for 18 to 20 hrs by broth microdilution method; type: functional; conditions: time 18-20 hrs
Method in brief: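 Broth microdilution per CLSI. Inoculum was set to 0.5 McFarland and diluted in CAMHB to about 5×10^5 CFU/mL. Serial dilutions of agent were incubated aerobically at 37 °C for 18–20 h. MIC was read visually as the lowest concentration with complete growth inhibition.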

[3] = Toxicity in Balb/c mouse infected with methicillin-resistant Staphylococcus aureus USA300 assessed as hemorrhage administered topically twice daily 2 days post infection and measured after 5 days post compound treatment by H and E staining based histopathological analysis; conditions: in vivo, topical_or_ocular, 120 h, time 5 day
Method in brief: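 MRSA USA300-infected punch wounds in mice, n=5. Topical 2% agent or petroleum jelly vehicle twice daily from day 2 for 5 days. The left wound was formalin-fixed, cut into 4-μm sections and H&E-stained. Whole slides were scanned and assessed by a board-certified veterinary pathologist for necrosis, inflammation, haemorrhage and related features.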

Staphylococcus aureus [4] = test: Inhibition of Glc2-DAG in Staphylococcus aureus ATCC 25923 assessed as reduction in alpha-naphthol at 0.25 to 2 ug/ml measured after 5 hrs by thin layer chromatography; conditions: dose 0.25-2 µg/ml
Method in brief: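 Cells were normalized to OD600 0.9 and washed in 0.1 M sodium acetate pH 4.7. Lipids were Bligh-Dyer extracted and dried under nitrogen, then run on TLC with α-naphthol/sulfuric acid staining. The stained band was identified as Glc2-DAG by MALDI-TOF.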

Staphylococcus aureus [5] = test: Downregulation of signal peptidase II protein expression in Staphylococcus aureus measured after 2 hrs by LC-MS/MS analysis; type: functional; method in brief: as §1
Staphylococcus aureus [6] = test: Downregulation of uroporphyrinogen-III C-methyltransferase protein expression in Staphylococcus aureus measured after 2 hrs by LC-MS/MS analysis; type: functional; method in brief: as §1
Staphylococcus aureus [7] = test: Upregulation of siderophore biosynthesis protein SbnF in Staphylococcus aureus measured after 2 hrs by LC-MS/MS analysis; type: functional; method in brief: as §1
Staphylococcus aureus [8] = test: Upregulation of 30S ribosomal protein S20 expression in Staphylococcus aureus measured after 2 hrs by LC-MS/MS analysis; type: functional; method in brief: as §1
Staphylococcus aureus [9] = test: Downregulation of sodium ABC transporter permease protein expression in Staphylococcus aureus measured after 2 hrs by LC-MS/MS analysis; type: functional; method in brief: as §1
Staphylococcus aureus [10] = test: Upregulation of Cro/CI family transcriptional regulator expression in Staphylococcus aureus measured after 2 hrs by LC-MS/MS analysis; type: functional; method in brief: as §1
Staphylococcus aureus [11] = test: Upregulation of TraG protein expression in Staphylococcus aureus assessed as log2 of fold change in protein level measured after 2 hrs by LC-MS/MS analysis relative to control; type: functional; method in brief: as §1
Staphylococcus aureus [12] = test: Downregulation of SdrD protein expression in Staphylococcus aureus assessed as log2 of fold change in protein level measured after 2 hrs by LC-MS/MS analysis relative to control; type: functional
Method in brief: (§2)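 S. aureus ATCC 25923 at OD600 0.6 was treated with compound or DMSO for 2 h at 37 °C, normalised to OD600 1.1, and washed in PBS. Cells were pressure-lysed in 100 mM ammonium bicarbonate, then acetone-precipitated, reduced with DTT, alkylated with iodoacetamide, and digested with trypsin/Lys-C. Peptides were desalted and run on LC-MS/MS. Label-free quantitation used proteins present in all 3 samples, filtered at p<0.05 against DMSO.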

Staphylococcus aureus [13] = test: Downregulation of PgsA gene expression in Staphylococcus aureus ATCC 25923 assessed as reduction in […] at 0.25 ug/ml incubated for 2 hrs by RT-PCR analysis; type: functional; conditions: dose 0.25 µg/ml
Method in brief: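 S. aureus ATCC 25923 at OD600 0.6 was treated in triplicate with 0.25 μg/mL compound or DMSO for 2 h at 37 °C and pelleted. Total RNA was analysed by real-time RT-PCR with pgsA primers, normalised to 16S rRNA. Significance was tested by Student's t-test.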

Staphylococcus aureus [14] = test: Downregulation of carboxylesterase protein expression in Staphylococcus aureus measured after 2 hrs by LC-MS/MS analysis; type: functional; method in brief: as §2
Staphylococcus aureus [15] = test: Downregulation of AdhE protein expression in Staphylococcus aureus assessed as log2 of fold change in protein level measured after 2 hrs by LC-MS/MS analysis relative to control; type: functional; method in brief: as §2
Staphylococcus aureus [16] = test: Upregulation of MecA protein expression in Staphylococcus aureus assessed as log2 of fold change in protein level measured after 2 hrs by LC-MS/MS analysis relative to control; type: functional; method in brief: as §1
Staphylococcus aureus [17] = test: Downregulation of EsxA protein expression in Staphylococcus aureus assessed as log2 of fold change in protein level measured after 2 hrs by LC-MS/MS analysis relative to control; type: functional; method in brief: as §2
Staphylococcus aureus [18] = test: Downregulation of PTS mannose transporter subunit IIABC protein expression in Staphylococcus aureus measured after 2 hrs by LC-MS/MS analysis; type: functional; method in brief: as §2
Staphylococcus aureus [19] = test: Downregulation of copper-translocating P-type ATPase protein expression in Staphylococcus aureus measured after 2 hrs by LC-MS/MS analysis; type: functional; method in brief: as §2
Staphylococcus aureus [20] = test: Downregulation of nitrite reductase (NAD(P)H) small subunit protein expression in Staphylococcus aureus measured after 2 hrs by LC-MS/MS analysis; type: functional; method in brief: as §1
Staphylococcus aureus [21] = test: Downregulation of LukD protein expression in Staphylococcus aureus assessed as log2 of fold change in protein level measured after 2 hrs by LC-MS/MS analysis relative to control; type: functional; method in brief: as §2
Staphylococcus aureus [22] = test: Upregulation of siderophore biosynthesis protein SbnA expression in Staphylococcus aureus measured after 2 hrs by LC-MS/MS analysis; type: functional; method in brief: as §1
Staphylococcus aureus [23] = test: Downregulation of type VII secretion protein EsaB protein expression in Staphylococcus aureus measured after 2 hrs by LC-MS/MS analysis; type: functional; method in brief: as §1
Enterococcus faecium = test: Antibacterial activity against vancomycin-resistant Enterococcus faecium ATCC 700221 assessed as inhibition of bacterial growth incubated for 18 to 20 hrs by broth microdilution method; type: functional; conditions: time 18-20 hrs
Method in brief: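 Broth microdilution per CLSI. Enterococci were diluted to about 5×10^5 CFU/mL in TSB and incubated aerobically with serial dilutions of agent at 37 °C for 18–20 h. MIC was read visually as the lowest concentration with no visible growth.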

CC1CC(C)CN(S(=O)(=O)c2ccc(C(=O)Nc3nnc(-c4ccc(C(F)(F)F)cc4)o3)cc2)C1 (stereo not given)
Toxic: Activity [3]
0.06 µg/mL: MIC (Streptococcus pyogenes)
active: Activity (Staphylococcus aureus [1]) | inhibition (Staphylococcus aureus [4]) | Activity (Staphylococcus aureus [5]) | Activity (Staphylococcus aureus [6]) | Activity (Staphylococcus aureus [7]) | Activity (Staphylococcus aureus [8]) | Activity (Staphylococcus aureus [9]) | Activity (Staphylococcus aureus [10]) | Activity (Staphylococcus aureus [13]) | Activity (Staphylococcus aureus [14]) | Activity (Staphylococcus aureus [18]) | Activity (Staphylococcus aureus [19]) | Activity (Staphylococcus aureus [20]) | Activity (Staphylococcus aureus [22]) | Activity (Staphylococcus aureus [23])
0.25 µg/mL: MIC (Staphylococcus aureus [2]) | MIC (Enterococcus faecium)
-2.5: log2FC (Staphylococcus aureus [15])
-2: log2FC (Staphylococcus aureus [12]) | log2FC (Staphylococcus aureus [17]) | log2FC (Staphylococcus aureus [21])
2: log2FC (Staphylococcus aureus [11]) | log2FC (Staphylococcus aureus [16])

From ChEMBL document CHEMBL5154895, “Mechanistic Studies and In Vivo Efficacy of an Oxadiazole-Containing Antibiotic” (J Med Chem, 2022)
